Measured values reported in paper PMC8829947 (ACS Omega, 2022).
≈ marks a conversion by molar mass, not a printed value. Where two headings read alike, the source gives them in different places.

Key:
[1] = Zn2+ affinity by competition with colorimetric PAR assay; assay type: binding; settings: read-out: Kd,Zn2; PAR 100 μM, ZnSO4 10 μM, pH 7.5, 3 h at 25 °C
Method in brief: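 The test compound was titrated into Chelex-100-treated 20 mM HEPES, 100 mM NaCl, pH 7.5, containing PAR 100 μM and ZnSO4 10 μM, then incubated 3 h at 25 °C. Zn2+ displacement from PAR was read as the fall in absorbance at 492 nm. Kd was estimated from the known PAR stability constant at pH 7.4.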

[2] = system: E. coli expressing blaNDM-1; assay: Meropenem rescue concentration, antimicrobial susceptibility test; assay type: cell-based, Escherichia coli; settings: rescue concentration at meropenem 2 μg/mL, MHB
Method in brief: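 Checkerboard broth microdilution in Mueller–Hinton broth against E. coli carrying the plasmid-borne MBL gene. Meropenem used five 2-fold dilutions and the test compound six 2-fold dilutions, within 0.5–64 μg/mL; the test compound was dissolved in water or 50% methanol. Inoculum was adjusted to OD625 0.08–0.10, then diluted 200-fold. Incubation was 20 h static at 37 °C, read at OD600. RC is the compound concentration restoring susceptibility at meropenem 2 μg/mL. ≥2 replicates.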

IMP-7 = assay: In vitro enzyme inhibition assay, purified recombinant IMP-7; assay type: biochemical; settings: read-out: IC50 IMP-7 - Zn; Zn2+-depleted (Chelex-100-treated) buffer
Method in brief: (§1)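 Purified recombinant enzyme at 4 nM was preincubated 5–10 min at RT with varying inhibitor concentrations. Buffer was 50 mM HEPES pH 7.5, 0.2% DMSO, 1% PEG 4000, with either 10 μM ZnSO4 or no zinc (Chelex-100-treated, 2 h, filtered). Reactions were started with nitrocefin (30 μM final, A490) or meropenem (50 μM final, A300) and followed 60 s. IC50 came from the linear portion of progress curves. Duplicates.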

NDM-1 = NDM-1 (Klebsiella pneumoniae, UniProt C7C422); assay: In vitro enzyme inhibition assay, purified recombinant NDM-1; assay type: biochemical
Method in brief: as §1

E. coli = assay: MIC of single agent, antimicrobial susceptibility test; assay type: cell-based; settings: Escherichia coli
[3] = system: K. pneumoniae ATCC 33495::pGDP2 (NDM-1); assay: Meropenem rescue and MIC, antimicrobial susceptibility test; assay type: cell-based, Klebsiella pneumoniae; settings: for MIC: Klebsiella pneumoniae
VIM-2 = VIM-2 (Escherichia coli, UniProt Q5U7L7); assay: In vitro enzyme inhibition assay, purified recombinant VIM-2; assay type: biochemical
Method in brief: as §1

E. coli BW25113 (WT) = assay: Cell penetration / intracellular accumulation assay; assay type: cell-based, Escherichia coli; settings: 50 μM, wild-type E. coli
Method in brief: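 E. coli BW25113 (wild type) cells were incubated with the test compound at 50 μM (reference chelator at 50 or 100 μM) for 10 min at 37 °C. Cells were spun through ice-cold silicone oil (12,000g, 2 min), resuspended in water and lysed by three freeze–thaw cycles. The debris pellet was extracted with MeOH. Pooled extracts were quantified by UPLC–Q-TOF targeted MS/MS against a calibration curve. Biological and technical triplicates.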

[4] = system: A. baumannii ATCC 17978::pROTO2 (NDM-1); assay: Meropenem rescue and MIC, antimicrobial susceptibility test; assay type: cell-based, Acinetobacter baumannii; settings: rescue concentration at meropenem 2 μg/mL
[5] = IC50 NDM-1 + Zn, Zn2+-supplemented (10 μM) buffer
[6] = IC50 NDM-1 - Zn, Zn2+-depleted (Chelex-100-treated) buffer

Chain of NDM-1 (C7C422 29-270, looked up, species assumed): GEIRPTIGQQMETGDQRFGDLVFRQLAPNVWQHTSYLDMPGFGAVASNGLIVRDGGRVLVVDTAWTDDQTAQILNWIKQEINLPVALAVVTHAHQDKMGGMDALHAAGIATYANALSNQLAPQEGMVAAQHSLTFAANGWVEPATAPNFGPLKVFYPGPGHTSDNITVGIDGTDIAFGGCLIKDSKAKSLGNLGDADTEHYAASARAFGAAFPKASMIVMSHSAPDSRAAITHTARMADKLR

Row | Compound | Kd [1] | RC in MHB, NDM-1 [2] | IC50 (IMP-7) | IC50 (NDM-1; [5]) | IC50 (NDM-1; [6]) | MIC (E. coli; read-out: MIC (antimicrobial activity)) | MIC ([3]; ATCC33495, read-out: MIC of compound (Table 3 footnote c)) | IC50 (VIM-2) | intracellular accumulation increase relative to AMA (E. coli BW25113 (WT)) | RC in MHB, K. pneumoniae ATCC 33495::pGDP2 (NDM-1) ([3]; rescue concentration at meropenem 2 μg/mL, MHB) | RC in MHB, A. baumannii ATCC 17978::pROTO2 (NDM-1) [4] | intracellular accumulation (E. coli BW25113 (WT); 10 min 37 °C) | MIC (E. coli; read-out: MIC of meropenem against resistant E. coli) | MIC ([3]; ATCC33495, read-out: Meropenem MIC (Table 3 footnote b))
1 | CC(C)(S)C(NC[C@H](NC[C@H](N)C(=O)O)C(=O)O)C(=O)O (stereo in doubt) [Compound 15, (S)-2-(((S)-2-(((S)-2-Amino-2-carboxyethyl)amino)-2-carboxyethyl)amino)-3-mercapto-3-methylbutanoic Acid] | 0.0023 ± 0.0004 µM | 32 µg/mL | > 500 µM | 56.1 ± 2.5 µM | 98.6 ± 4 µM | 64 µg/mL | 16 to 32 µg/mL | 361 ± 29 µM |  |  |  |  |  | 
2 | N[C@@H](CN[C@@H](CN[C@@H](CC(=O)O)C(=O)O)C(=O)O)CSc1ccc(O)cc1 [Compound 6, ((S)-2-(((S)-2-Amino-3-((4-hydroxyphenyl)thio)propyl)amino)-2-carboxyethyl)-L-aspartic Acid] | 0.0078 ± 0.0034 µM | 8 µg/mL | > 500 µM | 54 ± 4.1 µM | > 500 µM |  |  | 183 ± 10 µM | 4.5 fold | 16 μg/mL | 8 μg/mL |  |  | 
3 | C[C@@H](O)[C@H]1C(=O)N2C(C(=O)O)=C(S[C@@H]3CN[C@H](C(=O)N(C)C)C3)[C@H](C)[C@H]12 [meropenem, reference compound] |  |  |  |  |  |  |  |  |  |  |  | 43.9 nmol/10^12 CFU | 64 µg/mL | 16 to 32 µg/mL (≈ 41.7 to 83.4 µM)
